Experimental data published in ChEMBL document CHEMBL1138479, “Synthesis and antiplasmodial activity of aminoalkylamino-substituted neocryptolepine derivatives” (J Med Chem, 2009).
Calls of active or inactive are those of the source. The rule behind the calls is not given here.

system: Plasmodium berghei; experiment: Antiplasmodial activity as reduced parasitaemia against chloroquine-sensitive Plasmodium berghei ANKA infected Swiss mice (Mus musculus) at 50 mg/kg intraperitoneal dose 4-6 hrs post infection on day 4; type: functional; settings: not given
Outline: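 Swiss mice were infected ip with 4 × 10⁸ P. berghei ANKA-infected erythrocytes. Treatment was ip at 50 mg/kg daily for five consecutive days. Parasitaemia was scored on Giemsa-stained blood smears on days 4 and 7.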

SMILES	Activity
CCN(CC)CCCC(C)Nc1c2cc(Cl)ccc2nc2[nH]c3ccccc3c12 (stereo not given)	inactive
CCN(CC)CCCC(C)Nc1c2c3ccccc3nc-2n(C)c2ccc(Cl)cc12 (stereo not given)	100%

target: Nucleic Acid; experiment: Binding affinity to DNA assessed as intercalation after 24 hrs by DNA-methyl green assay; type: nucleic-acid assay; settings: not given
Outline: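 DNA-methyl green reagent (20 mg in 100 mL 0.05 M Tris HCl pH 7.5 with 7.5 mM MgSO4, stirred 24 h at 37 °C) was added to dried compound. A620 was read at 0 and after 24 h at 25 °C. […] Cryptolepine was the positive control.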

SMILES	IC50 [µM]
CN(C)CCNc1c2c3ccccc3nc-2n(C)c2ccc(Cl)cc12	164
CCN(CC)CCCC(C)Nc1c2ccc(Cl)cc2nc2[nH]c3ccccc3c12 (stereo not given)	> 1000
CN(C)CCNc1c2cc(Cl)ccc2nc2[nH]c3ccccc3c12	> 1000
CCN(CC)CCCC(C)Nc1c2c(Cl)cccc2nc2[nH]c3ccccc3c12 (stereo not given)	> 1000
CCN(CC)CCCC(C)Nc1ccc2nc3n(C)c4ccccc4cc-3c2c1 (stereo not given)	446
Clc1ccc2nc3[nH]c4ccccc4c3c(NCCN3CCCC3)c2c1	> 1000
Cn1c2nc3ccccc3c-2c(Cl)c2cc(Cl)ccc21	> 1000
CCN(CC)CCCC(C)Nc1c2cc(Cl)ccc2nc2[nH]c3ccccc3c12 (stereo not given)	> 1000
Clc1ccc2nc3[nH]c4ccccc4c3c(NCCN3CCOCC3)c2c1	> 1000
Cn1c2nc3ccccc3c-2c(N2CCC(N3CCCCC3)CC2)c2cc(Cl)ccc21	180
Clc1ccc2c(Cl)c3c(nc2c1)[nH]c1ccccc13	> 1000
CCN(CC)CCCC(C)Nc1ccc2c3cc4ccccc4n(C)c-3nc2c1 (stereo not given)	219
Clc1ccc2nc3[nH]c4ccccc4c3c(N3CCC(N4CCCCC4)CC3)c2c1	> 1000
CN1CCN(c2c3cc(Cl)ccc3nc3[nH]c4ccccc4c23)CC1	> 1000
CCN(CC)CCCC(C)Nc1ccc2c(c1)cc1c3ccccc3nc-1n2C (stereo not given)	128
Cn1c2nc3ccccc3c-2c(Cl)c2c(Cl)cccc21	> 1000
Clc1cccc2nc3[nH]c4ccccc4c3c(Cl)c12	> 1000
CCN1CCCC1CNc1c2cc(Cl)ccc2nc2[nH]c3ccccc3c12 (stereo not given)	> 1000
CCN(CC)CCCC(C)Nc1c2c3ccccc3nc-2n(C)c2ccc(Cl)cc12 (stereo not given)	> 1000

system: not listed separately; experiment: Toxicity in Swiss mice (Mus musculus) infected with chloroquine-sensitive Plasmodium berghei ANKA assessed as mortality at 50 mg/kg, intraperitoneally administered 4 to 6 hrs after infection for 5 consecutive days measured within 7 days of postinfection; type: organism-based; design: dose 50 mg/kg, route intraperitoneal; settings: in vivo, ip, read-out: Activity
Outline: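 Swiss mice were infected intraperitoneally with 4 × 10⁸ erythrocytes carrying chloroquine-sensitive P. berghei ANKA. They were dosed intraperitoneally at 50 mg/kg daily for five consecutive days. Parasitaemia was read on Giemsa-stained blood smears on days 4 and 7.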

SMILES	mortality at 7 days [%]
CCN(CC)CCCC(C)Nc1c2c3ccccc3nc-2n(C)c2ccc(Cl)cc12 (stereo not given)	50

target: T1, Histidine-rich protein PFHRP-II (Plasmodium falciparum, UniProt P05227); experiment: Inhibition of beta-hematin formation after 18 hrs by microtiter plate assay; type: functional; settings: not given
T1 sequence (P05227 whole entry): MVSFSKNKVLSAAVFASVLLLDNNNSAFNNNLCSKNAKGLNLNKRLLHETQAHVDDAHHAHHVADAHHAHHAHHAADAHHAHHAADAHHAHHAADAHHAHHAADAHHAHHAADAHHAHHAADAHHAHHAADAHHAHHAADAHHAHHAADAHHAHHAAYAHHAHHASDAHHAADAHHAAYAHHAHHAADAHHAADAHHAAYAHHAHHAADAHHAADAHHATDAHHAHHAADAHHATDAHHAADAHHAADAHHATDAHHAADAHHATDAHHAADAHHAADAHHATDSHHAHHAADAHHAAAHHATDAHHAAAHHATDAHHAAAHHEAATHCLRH

SMILES	IC50 [milliequivalent]
CCN(CC)CCCC(C)Nc1c2ccc(Cl)cc2nc2[nH]c3ccccc3c12 (stereo not given)	4.43
CN(C)CCNc1c2cc(Cl)ccc2nc2[nH]c3ccccc3c12	3.68
CCN(CC)CCCC(C)Nc1c2c(Cl)cccc2nc2[nH]c3ccccc3c12 (stereo not given)	3.05
Clc1ccc2nc3[nH]c4ccccc4c3c(NCCN3CCCC3)c2c1	5.4
CCN(CC)CCCC(C)Nc1c2cc(Cl)ccc2nc2[nH]c3ccccc3c12 (stereo not given)	2.3
CCN(CC)CCCC(C)Nc1ccc2c3cc4ccccc4n(C)c-3nc2c1 (stereo not given)	4.4
Clc1ccc2nc3[nH]c4ccccc4c3c(N3CCC(N4CCCCC4)CC3)c2c1	2.2
CN1CCN(c2c3cc(Cl)ccc3nc3[nH]c4ccccc4c23)CC1	2.09
CCN(CC)CCCC(C)Nc1ccc2c(c1)cc1c3ccccc3nc-1n2C (stereo not given)	1.45
CCN1CCCC1CNc1c2cc(Cl)ccc2nc2[nH]c3ccccc3c12 (stereo not given)	1.53

system: Plasmodium berghei; experiment: Antiplasmodial activity as reduced parasitaemia against chloroquine-sensitive Plasmodium berghei ANKA infected Swiss mice (Mus musculus) at 20 mg/kg intraperitoneal dose 4-6 hrs post infection on day 4; type: functional, organism-based; design: dose 20 mg/kg; settings: not given
Outline: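 Mice infected ip with P. berghei ANKA-infected erythrocytes (4 × 10⁸) received the compound intraperitoneally. Parasitaemia was counted on Giemsa-stained blood smears on days 4 and 7.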

SMILES	Activity
CCN(CC)CCCC(C)Nc1c2c3ccccc3nc-2n(C)c2ccc(Cl)cc12 (stereo not given)	inactive

system: not listed separately; experiment: Selectivity index, ratio of IC50 for human MRC5 SV2 cells to IC50 for chloroquine-sensitive Plasmodium falciparum Ghana; type: toxicity, cell-based; settings: read-out: Ratio IC50

SMILES	selectivity ratio
CCN(CC)CCCC(C)Nc1c2ccc(Cl)cc2nc2[nH]c3ccccc3c12 (stereo not given)	107
CN(C)CCNc1c2cc(Cl)ccc2nc2[nH]c3ccccc3c12	> 160
CCN(CC)CCCC(C)Nc1c2c(Cl)cccc2nc2[nH]c3ccccc3c12 (stereo not given)	17
CCN(CC)CCCC(C)Nc1ccc2nc3n(C)c4ccccc4cc-3c2c1 (stereo not given)	114
Clc1ccc2nc3[nH]c4ccccc4c3c(NCCN3CCCC3)c2c1	> 21
CCN(CC)CCCC(C)Nc1c2cc(Cl)ccc2nc2[nH]c3ccccc3c12 (stereo not given)	> 533
Clc1ccc2nc3[nH]c4ccccc4c3c(NCCN3CCOCC3)c2c1	> 2
Cn1c2nc3ccccc3c-2c(N2CCC(N3CCCCC3)CC2)c2cc(Cl)ccc21	2
CCN(CC)CCCC(C)Nc1ccc2c3cc4ccccc4n(C)c-3nc2c1 (stereo not given)	1800
Clc1ccc2nc3[nH]c4ccccc4c3c(N3CCC(N4CCCCC4)CC3)c2c1	> 8
CN1CCN(c2c3cc(Cl)ccc3nc3[nH]c4ccccc4c23)CC1	1
CCN(CC)CCCC(C)Nc1ccc2c(c1)cc1c3ccccc3nc-1n2C (stereo not given)	240
Cn1c2nc3ccccc3c-2c(Cl)c2c(Cl)cccc21	0.9
CCN1CCCC1CNc1c2cc(Cl)ccc2nc2[nH]c3ccccc3c12 (stereo not given)	39
CCN(CC)CCCC(C)Nc1c2c3ccccc3nc-2n(C)c2ccc(Cl)cc12 (stereo not given)	674

system: not listed separately; experiment: Cytotoxicity against human MRC5 SV2 cells after 72 hrs by resazurin-based fluorometric assay; type: cell-based; settings: MRC5, 72 h
Outline: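 MRC-5 SV2 fibroblasts were kept in MEM with 20 mM L-glutamine and 5% FCS at 37 °C, 5% CO2. Cells were seeded at 10⁴/well onto prediluted compounds and incubated 72 h. Viability was read fluorimetrically after resazurin addition.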

SMILES	IC50 [µM]
CN(C)CCNc1c2c3ccccc3nc-2n(C)c2ccc(Cl)cc12	< 0.25
CCN(CC)CCCC(C)Nc1c2ccc(Cl)cc2nc2[nH]c3ccccc3c12 (stereo not given)	15
CN(C)CCNc1c2cc(Cl)ccc2nc2[nH]c3ccccc3c12	> 64
CCN(CC)CCCC(C)Nc1c2c(Cl)cccc2nc2[nH]c3ccccc3c12 (stereo not given)	20
CCN(CC)CCCC(C)Nc1ccc2nc3n(C)c4ccccc4cc-3c2c1 (stereo not given)	16
Clc1ccc2nc3[nH]c4ccccc4c3c(NCCN3CCCC3)c2c1	> 64
Cn1c2nc3ccccc3c-2c(Cl)c2cc(Cl)ccc21	> 64
CCN(CC)CCCC(C)Nc1c2cc(Cl)ccc2nc2[nH]c3ccccc3c12 (stereo not given)	> 64
Clc1ccc2nc3[nH]c4ccccc4c3c(NCCN3CCOCC3)c2c1	> 64
Cn1c2nc3ccccc3c-2c(N2CCC(N3CCCCC3)CC2)c2cc(Cl)ccc21	4.4
Clc1ccc2c(Cl)c3c(nc2c1)[nH]c1ccccc13	> 64
CCN(CC)CCCC(C)Nc1ccc2c3cc4ccccc4n(C)c-3nc2c1 (stereo not given)	18
Clc1ccc2nc3[nH]c4ccccc4c3c(N3CCC(N4CCCCC4)CC3)c2c1	2
CN1CCN(c2c3cc(Cl)ccc3nc3[nH]c4ccccc4c23)CC1	3
CCN(CC)CCCC(C)Nc1ccc2c(c1)cc1c3ccccc3nc-1n2C (stereo not given)	7.2
Cn1c2nc3ccccc3c-2c(Cl)c2c(Cl)cccc21	34
Clc1cccc2nc3[nH]c4ccccc4c3c(Cl)c12	> 64
CCN1CCCC1CNc1c2cc(Cl)ccc2nc2[nH]c3ccccc3c12 (stereo not given)	15
CCN(CC)CCCC(C)Nc1c2c3ccccc3nc-2n(C)c2ccc(Cl)cc12 (stereo not given)	29

target: T1, Histidine-rich protein PFHRP-II; experiment: (§1) Inhibition of beta-hematin formation at 5 milliequivalent after 18 hrs by microtiter plate assay; type: functional; settings: not given

SMILES	IC50
CN(C)CCNc1c2c3ccccc3nc-2n(C)c2ccc(Cl)cc12	Not Active
Cn1c2nc3ccccc3c-2c(Cl)c2cc(Cl)ccc21	Not Active
Clc1ccc2nc3[nH]c4ccccc4c3c(NCCN3CCOCC3)c2c1	Not Active
Cn1c2nc3ccccc3c-2c(N2CCC(N3CCCCC3)CC2)c2cc(Cl)ccc21	Not Active
Clc1ccc2c(Cl)c3c(nc2c1)[nH]c1ccccc13	Not Active
Cn1c2nc3ccccc3c-2c(Cl)c2c(Cl)cccc21	Not Active
Clc1cccc2nc3[nH]c4ccccc4c3c(Cl)c12	Not Active

target: T2, Histidine-rich protein PFHRP-II (Plasmodium falciparum) (UniProt P05227); experiment: as §1; type: functional; settings: not given
T2 sequence (whole entry): T1 sequence (P05227 whole entry)

SMILES	inhibition [%]
CCN(CC)CCCC(C)Nc1ccc2nc3n(C)c4ccccc4cc-3c2c1 (stereo not given)	< 20
CCN(CC)CCCC(C)Nc1c2c3ccccc3nc-2n(C)c2ccc(Cl)cc12 (stereo not given)	< 20

system: Plasmodium falciparum; experiment: Antiplasmodial activity against chloroquine-sensitive Plasmodium falciparum Ghana in human erythrocytes after 72 hrs by Malstat assay; type: functional, organism-based; settings: not given
Outline: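 P. falciparum Ghana strain grown in human erythrocytes in RPMI-1640 at 37 °C under 3% O2, 4% CO2, 93% N2. Exposure to compounds lasted 72 h. Multiplication was read by Malstat with absorbance at 655 nm, and % growth inhibition was taken against negative blanks.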

SMILES	IC50 [µM]
CN(C)CCNc1c2c3ccccc3nc-2n(C)c2ccc(Cl)cc12	< 0.25
CCN(CC)CCCC(C)Nc1c2ccc(Cl)cc2nc2[nH]c3ccccc3c12 (stereo not given)	0.14
CN(C)CCNc1c2cc(Cl)ccc2nc2[nH]c3ccccc3c12	0.4
CCN(CC)CCCC(C)Nc1c2c(Cl)cccc2nc2[nH]c3ccccc3c12 (stereo not given)	1.2
CCN(CC)CCCC(C)Nc1ccc2nc3n(C)c4ccccc4cc-3c2c1 (stereo not given)	0.14
Clc1ccc2nc3[nH]c4ccccc4c3c(NCCN3CCCC3)c2c1	3
Cn1c2nc3ccccc3c-2c(Cl)c2cc(Cl)ccc21	> 64
CCN(CC)CCCC(C)Nc1c2cc(Cl)ccc2nc2[nH]c3ccccc3c12 (stereo not given)	0.12
Clc1ccc2nc3[nH]c4ccccc4c3c(NCCN3CCOCC3)c2c1	33
Cn1c2nc3ccccc3c-2c(N2CCC(N3CCCCC3)CC2)c2cc(Cl)ccc21	2.46
Clc1ccc2c(Cl)c3c(nc2c1)[nH]c1ccccc13	> 64
CCN(CC)CCCC(C)Nc1ccc2c3cc4ccccc4n(C)c-3nc2c1 (stereo not given)	0.01
Clc1ccc2nc3[nH]c4ccccc4c3c(N3CCC(N4CCCCC4)CC3)c2c1	< 0.25
CN1CCN(c2c3cc(Cl)ccc3nc3[nH]c4ccccc4c23)CC1	2.46
CCN(CC)CCCC(C)Nc1ccc2c(c1)cc1c3ccccc3nc-1n2C (stereo not given)	0.03
Cn1c2nc3ccccc3c-2c(Cl)c2c(Cl)cccc21	39
Clc1cccc2nc3[nH]c4ccccc4c3c(Cl)c12	> 64
CCN1CCCC1CNc1c2cc(Cl)ccc2nc2[nH]c3ccccc3c12 (stereo not given)	0.38
CCN(CC)CCCC(C)Nc1c2c3ccccc3nc-2n(C)c2ccc(Cl)cc12 (stereo not given)	0.043
